{"data": "Measured values of several laboratories", "target": "Dual specificity protein kinase CLK3 (CLK3, Homo sapiens, UniProt P49761)"}
{"SMILES": "COc1cc2ncnc(Nc3ccc(Oc4ccccc4)c(C)c3C)c2cc1OC", "effect on": "enzyme activity", "mode": "inhibitor", "tested at": "1 µM", "quantity": "inhibition", "result": "-3%"}
{"SMILES": "Cn1c2c(Cl)c(Cl)ccc2c2cc(N)[nH]c(=O)c21", "effect on": "thermal stability", "method": "DSF", "tested at": "10 µM", "quantity": "ΔTm", "result": "0.6 °C"}
{"SMILES": "CCCS(=O)(=O)Nc1ccc(F)c(C(=O)c2c[nH]c3ncc(-c4ccc(Cl)cc4)cc23)c1F", "effect on": "enzyme activity", "mode": "inhibitor", "tested at": "1 µM", "quantity": "inhibition", "result": "< 10%"}
{"SMILES": "Cn1c2c(c3ccc(Cl)c(Cl)c31)C(C#N)C1(CCNCC1)NC2=O (racemic)", "effect on": "thermal stability", "method": "DSF", "tested at": "10 µM", "quantity": "ΔTm", "result": "2.2 °C"}
{"SMILES": "CCOc1cc(-c2nncn2C)ccc1Nc1ncc2cc(C)nc(NCC(C)(C)C)c2n1", "effect on": "enzyme activity", "mode": "inhibitor", "method": "FRET", "tested at": "1 µM", "quantity": "inhibition", "result": "< 15%"}
{"SMILES": "CN1CCN(c2cnc3c(C4CCN(C(=O)c5ccc(OC(F)(F)F)cc5N)CC4)ncnc3c2)CC1", "effect on": "cell-free assay", "method": "competition with immobilised ligand", "tested at": "1 µM", "quantity": "remaining binding", "result": "100%"}
{"SMILES": "Cn1c2c(Cl)c(Cl)ccc2c2cc[nH]c(=O)c21", "effect on": "thermal stability", "method": "DSF", "tested at": "10 µM", "quantity": "ΔTm", "result": "1.5 °C"}
{"SMILES": "Cc1ccc(C(=O)Nc2ccc(CN3CCN(C)CC3)c(C(F)(F)F)c2)cc1C#Cc1cnc2cccnn12", "effect on": "enzyme activity", "mode": "inhibitor", "tested at": "23.5 nM", "quantity": "remaining activity", "result": "77%"}
{"SMILES": "Cc1nccc(COC(=O)N2C[C@@H]3[C@@H](CNC(=O)c4ccc5[nH]nnc5c4)[C@@H]3C2)n1", "effect on": "cell-free assay", "method": "competition with immobilised ligand", "tested at": "1 µM", "quantity": "remaining binding", "result": "90%"}
{"SMILES": "CC(C)(C)c1nc2c(s1)c1nc(N)ncc1c1ccc(NS(=O)(=O)c3c(F)cccc3F)c(F)c12", "effect on": "enzyme activity", "mode": "inhibitor", "method": "radiometric", "tested at": "1 µM", "quantity": "remaining activity", "result": "82%"}
{"SMILES": "COc1cc2c(Nc3ccc(Br)cc3F)ncnc2cc1OCC1CCN(C)CC1", "effect on": "cell-free assay", "tested at": "0.5 µM", "quantity": "remaining signal", "result": "100%"}
{"SMILES": "O=C(Nc1cnn(-c2csc(C(=O)NC3COC3)c2)c1)Nc1c(F)cccc1Cl", "effect on": "enzyme activity", "mode": "inhibitor", "tested at": "5 µM", "quantity": "remaining activity", "result": "93.5%"}
{"SMILES": "N#CCCc1ccc2c(c1)-c1[nH]c3ccc([N+](=O)[O-])cc3c1CC(=O)N2", "effect on": "cell-free assay", "tested at": "0.5 µM", "quantity": "remaining signal", "result": "108%"}
{"SMILES": "CCS(=O)(=O)c1cc2cc(C[C@](O)(CC(C)(C)c3ccc(F)cc3C(N)=O)C(F)(F)F)[nH]c2cn1", "effect on": "cell-free assay", "method": "competition with immobilised ligand", "tested at": "1 µM", "quantity": "remaining binding", "result": "100%"}
{"SMILES": "Oc1cccc(-c2nc(N3CCOCC3)c3oc4ncccc4c3n2)c1", "effect on": "cell-free assay", "tested at": "0.5 µM", "quantity": "remaining signal", "result": "93.1%"}
{"SMILES": "Nc1ncnc2occ(-c3ccc(NC(=O)Nc4cc(C(F)(F)F)ccc4F)cc3)c12", "effect on": "cell-free assay", "mode": "inhibitor", "tested at": "20 µM", "quantity": "remaining signal", "result": "54%"}
{"SMILES": "CNC(=O)c1cc(Oc2ccc(NC(=O)Nc3ccc(Cl)c(C(F)(F)F)c3)cc2)ccn1", "effect on": "enzyme activity", "mode": "inhibitor", "tested at": "10 µM", "quantity": "inhibition", "result": "13%"}
{"SMILES": "C[C@@]1(Cc2ccc(C#N)cc2)C(=O)N(c2cc(Cl)cc(Cl)c2)c2ncc(C(=O)NC3(c4nc(C5CCC5)no4)CC3)n21", "effect on": "cell-free assay", "method": "competition with immobilised ligand", "tested at": "1 µM", "quantity": "remaining binding", "result": "100%"}
{"SMILES": "CC/C(=N\\NC(=O)NCc1cccc(O)c1)c1ccc(O)c(C)c1O", "effect on": "enzyme activity", "mode": "inhibitor", "tested at": "0.1 µM", "quantity": "inhibition", "result": "-1.4%"}
{"SMILES": "CO[C@@H](C)c1c(Nc2ccc([C@H](N(C)C(=O)C3CCS(=O)(=O)CC3)C(F)(F)F)cc2)cnc2cc(Cl)nn12", "effect on": "cell-free assay", "method": "competition with immobilised ligand", "tested at": "1 µM", "quantity": "remaining binding", "result": "87%"}
{"SMILES": "CCN(CC)CCNC(=O)c1c(C)[nH]c(/C=C2\\C(=O)Nc3ccc(F)cc32)c1C", "effect on": "enzyme activity", "mode": "inhibitor", "tested at": "10 µM", "quantity": "inhibition", "result": "23%"}
